T1: DNA polymerase alpha catalytic subunit (Homo sapiens, UniProt P09884)
T1 sequence (P09884 whole entry): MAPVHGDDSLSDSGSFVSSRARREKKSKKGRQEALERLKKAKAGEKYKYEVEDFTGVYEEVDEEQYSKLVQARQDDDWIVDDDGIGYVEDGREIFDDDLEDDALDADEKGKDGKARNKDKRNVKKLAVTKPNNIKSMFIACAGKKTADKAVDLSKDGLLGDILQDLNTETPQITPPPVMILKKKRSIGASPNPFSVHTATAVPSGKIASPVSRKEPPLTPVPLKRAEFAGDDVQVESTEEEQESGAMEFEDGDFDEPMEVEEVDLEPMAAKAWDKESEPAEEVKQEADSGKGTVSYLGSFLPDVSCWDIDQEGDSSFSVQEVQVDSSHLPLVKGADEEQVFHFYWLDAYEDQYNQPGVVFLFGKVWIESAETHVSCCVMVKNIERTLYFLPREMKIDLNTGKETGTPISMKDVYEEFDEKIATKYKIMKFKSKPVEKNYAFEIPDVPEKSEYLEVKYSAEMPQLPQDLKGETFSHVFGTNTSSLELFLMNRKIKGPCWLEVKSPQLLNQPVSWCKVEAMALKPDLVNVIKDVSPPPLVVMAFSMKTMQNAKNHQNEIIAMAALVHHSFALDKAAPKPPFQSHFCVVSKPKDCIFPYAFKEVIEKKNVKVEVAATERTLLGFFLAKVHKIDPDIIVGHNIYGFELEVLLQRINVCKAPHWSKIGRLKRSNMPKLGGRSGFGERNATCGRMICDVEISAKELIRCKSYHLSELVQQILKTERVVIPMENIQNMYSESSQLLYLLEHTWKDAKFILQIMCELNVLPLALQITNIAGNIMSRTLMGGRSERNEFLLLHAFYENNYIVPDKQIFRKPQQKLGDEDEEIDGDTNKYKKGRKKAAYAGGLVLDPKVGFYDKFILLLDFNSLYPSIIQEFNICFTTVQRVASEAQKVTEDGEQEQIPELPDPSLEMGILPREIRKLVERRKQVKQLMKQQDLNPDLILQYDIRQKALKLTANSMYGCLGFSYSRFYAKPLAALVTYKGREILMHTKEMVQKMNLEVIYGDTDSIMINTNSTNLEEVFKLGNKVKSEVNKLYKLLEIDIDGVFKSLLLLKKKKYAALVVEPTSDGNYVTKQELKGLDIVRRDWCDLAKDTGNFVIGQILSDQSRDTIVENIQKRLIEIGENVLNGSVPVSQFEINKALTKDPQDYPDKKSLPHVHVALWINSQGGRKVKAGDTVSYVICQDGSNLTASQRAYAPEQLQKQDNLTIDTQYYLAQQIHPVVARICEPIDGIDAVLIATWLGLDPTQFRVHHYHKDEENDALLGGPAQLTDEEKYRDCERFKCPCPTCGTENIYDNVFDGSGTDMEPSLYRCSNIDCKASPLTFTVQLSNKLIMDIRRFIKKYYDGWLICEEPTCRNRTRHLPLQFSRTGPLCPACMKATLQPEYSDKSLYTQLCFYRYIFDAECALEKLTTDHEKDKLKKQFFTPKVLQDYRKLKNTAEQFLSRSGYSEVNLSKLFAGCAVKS

B1: DNA polymerase alpha catalytic subunit (Homo sapiens), P09884 (protein)
chain: T1 sequence (P09884 whole entry)

How the values were obtained:
CCRF-CEM [1] = assay: Percent control of RNA synthesis in CEM cells; assay type: functional, Homo sapiens
Summary of the method: (§1)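 CEM cells (RPMI 1640, 10% FBS) incubated with 29 μM or 35 μM compound (± 10 μM dCF). [3H]thymidine, [3H]uridine or [3H]leucine added 30 min after drug; samples at 1, 2 and 4 h after label. Acid-precipitable radioactivity measured; RNA taken as total acid-precipitable minus alkali-stable/acid-precipitable (DNA) fraction. Expressed as percent of control; repeated twice.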

CCRF-CEM [2] = assay: Percent control of DNA synthesis in CEM cells; assay type: functional, Homo sapiens; summary of the method: as §1
CCRF-CEM [3] = assay: Percent control of protein synthesis in CEM cells; assay type: functional, Homo sapiens; summary of the method: as §1
[4] = target: T1, DNA polymerase alpha catalytic subunit; assay: Ability to inhibit the incorporation of dATP into DNA by DNA polymerase alpha
Summary of the method: (§2)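 DNA polymerase α purified 52-fold from CEM cells (specific activity 120 nmol/mg/hr). 50 μL reactions: 50 mM Tris pH 8.0, 1 mg/mL BSA, 10 mM MgCl2, 1 mM DTT, 100 μg/mL activated DNA, 100 μM each dTTP and dCTP, 10 μM [3H]dGTP, dATP 0–100 μM. 1 h at 37 °C; TCA/ethanol-washed glass-fiber filters counted. Ki from slopes of Lineweaver–Burk lines vs inhibitor, three inhibitor concentrations.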

[5] = substrate: Nc1ncnc2c1ncn2[C@H]1C[C@H](O)[C@@H](COP(=O)(O)OP(=O)(O)OP(=O)(O)O)O1; assay: Km value with DNA polymerase alpha; assay type: functional; summary of the method: as §2

Row | Molecule | Control (CCRF-CEM [1]) [%] | Control (CCRF-CEM [2]) [%] | Control (CCRF-CEM [3]) [%] | Ki [4] [µM] | Km [5] [µM]
1 | CC(C)(C)C(=O)OCOP(=O)(OCOC(=O)C(C)(C)C)OC[C@H]1O[C@@H](n2c(Br)nc3c(N)ncnc32)C[C@@H]1O | 14 | 53 | 94 | – | –
2 | CC(C)(C)C(=O)OCOP(=O)(OCOC(=O)C(C)(C)C)OC[C@H]1O[C@@H](n2nnc3c(N)ncnc32)C[C@H]1O | 3 | 11 | 95 | 156 | –
3 | CC(C)(C)C(=O)OCOP(=O)(OCOC(=O)C(C)(C)C)OC[C@H]1O[C@@H](n2nnc3c(N)ncnc32)C[C@H]1O.OC[C@H]1O[C@@H](n2cnc3c2NC=NC[C@H]3O)C[C@@H]1O | 3 | 11 | 98 | – | –
4 | B1 | – | – | – | – | 4

Source: ChEMBL document CHEMBL1135827, “Enhancement of nucleoside cytotoxicity through nucleotide prodrugs” (J Med Chem, 2002)
